According to ChEMBL document CHEMBL4765374, “8-Alkynyl-3-nitroimidazopyridines display potent antitrypanosomal activity against both T. b. brucei and cruzi” (Eur J Med Chem, 2020):
pEC50: −log10 of the molar value.

What was measured:
[1] = Cytotoxicity against human HepG2 cells assessed as reduction in cell viability after 72 hrs by MTT assay; assay type: cell-based
Leishmania donovani [2] = experiment: Antileishmanial activity against Leishmania donovani MHOM/IN/00/DEVI promastigotes assessed as inhibition of metabolic activity measured after 72 hrs by MTT assay; assay type: functional, organism-based
In short: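 L. donovani MHOM/IN/00/DEVI promastigotes grown in Schneider's medium with 20% FCS at 27 °C. Log-phase parasites at 10⁶/mL were exposed in duplicate to serial compound concentrations in DMSO (final <0.5%) for 72 h at 27 °C. MTT was added for 4 h and absorbance read at 570 nm. EC50 from non-linear regression, mean of at least three independent experiments.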

[3] = tested on: Trypanosoma brucei brucei; experiment: […] activity against Trypanosoma brucei brucei AnTat 1.9 measured after 74 hrs by Alamar blue assay; assay type: functional, organism-based; conditions: AnTat 1.9, 74 h
In short: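 Bloodstream T. b. brucei AnTat 1.9 grown at 37 °C, 5% CO₂ in MEM with Earle's salts plus mercaptoethanol, L-cysteine, bathocuproine sulfate and 20% heat-inactivated horse serum. Seeded at 2000 parasites/100 µL and exposed in duplicate to compounds in DMSO for 69 h. Alamar Blue then added for 5 h, fluorescence read at ex 530/em 590 nm. EC50 by nonlinear regression from three independent experiments.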

[4] = Selectivity index, ratio of CC50 for human HepG2 cells to EC50 for Trypanosoma brucei brucei AnTat 1.9; assay type: toxicity; conditions: read-out: Selectivity Index
[5] = Solubility of the compound in aqueous medium at highest dose; assay type: physicochemical; conditions: buffer
THP-1 = experiment: Cytotoxicity against human THP-1 cells assessed as reduction in cell viability after 72 hrs by MTT assay; assay type: functional
In short: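 THP-1 cells at 5×10⁴ cells/mL in complete RPMI were exposed in duplicate to compounds in DMSO (final <0.5%) for 72 h at 37 °C. MTT at 0.5 mg/mL for 2 h, formazan dissolved in DMSO, absorbance read at 570 nm with 630 nm reference. CC50 from the dose-response curve, mean of three independent experiments.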

[6] = Selectivity index, ratio of CC50 for cytotoxicity against human HepG2 cells to EC50 for antileishmanial activity against Leishmania donovani MHOM/IN/00/DEVI promastigotes; assay type: toxicity, cell-based; conditions: read-out: Selectivity Index
Leishmania donovani [7] = experiment: Antileishmanial activity against wild type Leishmania donovani BOB (MHOM/SD/62/1S-CL2D) promastigotes incubated for 72 hrs by resazurin dye based assay; assay type: functional, organism-based
In short: (§1)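 Clonal L. donovani LdBOB promastigotes grown at 26 °C in modified M199; NTR1- and NTR2-overexpressing lines maintained with nourseothricin (100 µg/mL). Triplicate 10 mL cultures seeded at 5×10^4 parasites/mL with drug for 72 h; 200 µL aliquots then given 50 µM resazurin, fluorescence (ex 528/em 590 nm) after 4 h more. EC50 from slope-factor equation; experiments repeated at least twice, mean plus standard deviation.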

Leishmania donovani [8] = experiment: Antileishmanial activity against Leishmania donovani BOB (MHOM/SD/62/1S-CL2D) promastigotes overexpressing NTR1 incubated for 72 hrs by resazurin dye based assay; assay type: functional, organism-based; in short: as §1
Leishmania donovani [9] = experiment: Antileishmanial activity against Leishmania donovani BOB (MHOM/SD/62/1S-CL2D) promastigotes overexpressing NTR2 incubated for 72 hrs by resazurin dye based assay; assay type: functional, organism-based; in short: as §1
[10] = tested on: Trypanosoma brucei brucei; experiment: Antitrypanosomal activity against bloodstream form of wild type Trypanosoma brucei brucei S427 trypomastigotes incubated for 72 hrs; assay type: functional, organism-based; conditions: S427, 72 h
In short: (§2)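 Bloodstream-form T. brucei 'single marker' S427 cultured at 37 °C in HMI9-T with 2.5 µg/mL G418. The NTR1-overexpressing line was kept with 2.5 µg/mL phleomycin and induced with 1 µg/mL tetracycline 48 h before testing. Triplicate cultures seeded at 1×10^5 cells/mL with inhibitor. Cell densities counted after 72 h. EC50 from slope-factor equation.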

[11] = tested on: Trypanosoma brucei brucei; experiment: Antitrypanosomal activity against bloodstream form of Trypanosoma brucei brucei S427 trypomastigotes overexpressing NTR incubated for 72 hrs; assay type: functional, organism-based; conditions: S427, 72 h; in short: as §2

Row | SMILES | pEC50 [3] | solubility [5] | CC50 at 72 h [1] [nM] | pEC50 (Leishmania donovani [2]) | selectivity ratio [4] | selectivity ratio [6] | other results
1 | COc1ccccc1C#Cc1cc(Cl)cn2c([N+](=O)[O-])c(CS(=O)(=O)c3ccccc3)nc12 |  | Insoluble | > 3900 |  |  |  | 
2 | CCCCCCCCCCCCCCCCOP(=O)([O-])OCC[N+](C)(C)C [MILTEFOSINE] |  |  |  |  |  |  | CC50 (THP-1): 35000 nM
3 | O=[N+]([O-])c1c(CS(=O)(=O)c2ccccc2)nc2c(C#Cc3ccccc3F)cc(Cl)cn12 |  | Insoluble | > 3900 |  |  |  | 
4 | Cc1ccc(C(=O)Nc2ccc(S(=O)(=O)O)c3cc(S(=O)(=O)O)cc(S(=O)(=O)O)c23)cc1NC(=O)c1cccc(NC(=O)Nc2cccc(C(=O)Nc3cc(C(=O)Nc4ccc(S(=O)(=O)O)c5cc(S(=O)(=O)O)cc(S(=O)(=O)O)c45)ccc3C)c2)c1 [SURAMIN] |  |  | > 100000 |  |  |  | 
5 | CCC(O)CC#Cc1cc(Cl)cn2c([N+](=O)[O-])c(CS(=O)(=O)c3ccccc3)nc12 (configuration not stated) | 7.40 | Insoluble | > 62500 | 5.80 | > 1560 | > 39.1 | pEC50 (Leishmania donovani [7]): 5.14; pEC50 (Leishmania donovani [8]): 6.40; pEC50 (Leishmania donovani [9]): 5.07; pEC50 [10]: 6.70; pEC50 [11]: 7.18
6 | NCCCC(N)(C(=O)O)C(F)F (configuration not stated) [EFLORNITHINE] |  |  | > 100000 |  | > 7.5 |  | 
7 | CC(C)(O)C#Cc1cc(Cl)cn2c([N+](=O)[O-])c(CS(=O)(=O)c3ccccc3)nc12 | 6.92 | Insoluble | > 62500 | 5.52 | > 521 | > 20.8 | 
8 | COc1cccc2c1C(=O)c1c(O)c3c(c(O)c1C2=O)C[C@@](O)(C(=O)CO)C[C@@H]3O[C@H]1C[C@H](N)[C@H](O)[C@H](C)O1 [DOXORUBICIN] |  |  |  |  |  |  | CC50 (THP-1): 700 nM
9 | O=[N+]([O-])c1c(CS(=O)(=O)c2ccccc2)nc2c(C#CC3(O)CCCC3)cc(Cl)cn12 | 7.00 | Insoluble | > 31300 | 5.77 | > 313 | > 18.4 | 
10 | O=[N+]([O-])c1c(CS(=O)(=O)c2ccccc2)nc2c(Sc3ccc(Cl)cc3)cc(Cl)cn12 | 5.89 |  |  | 6.00 | > 76.9 |  | 
11 | O=[N+]([O-])c1c(CS(=O)(=O)c2ccccc2)nc2c(C#Cc3cccs3)cc(Cl)cn12 |  | Insoluble | > 3900 |  |  |  | 
12 | CC1CS(=O)(=O)CCN1/N=C/c1ccc([N+](=O)[O-])o1 (configuration not stated) [NIFURTIMOX] | 5.59 |  | 45200 |  | 17.4 |  | 
13 | O=C(Cn1ccnc1[N+](=O)[O-])NCc1ccccc1 [BENZNIDAZOLE] |  |  |  |  |  |  | CC50 (THP-1): > 200000 nM
14 | CC(O)(C#Cc1cc(Cl)cn2c([N+](=O)[O-])c(CS(=O)(=O)c3ccccc3)nc12)c1ccccc1 (configuration not stated) | 6.89 |  | 18800 | 6.00 | > 145 | 18.8 | 
15 | CC(O)C#Cc1cc(Cl)cn2c([N+](=O)[O-])c(CS(=O)(=O)c3ccccc3)nc12 (configuration not stated) | 7.40 |  | 44200 | 5.33 | 1100 | 9.4 | 
16 | O=[N+]([O-])c1c(CS(=O)(=O)c2ccccc2)nc2c(C#Cc3ccc(F)cc3)cc(Cl)cn12 |  | Insoluble | > 3900 |  |  |  | 

Now from value to compound, other results behind:

Row | pEC50 [3] | solubility [5] | SMILES | CC50 at 72 h [1] [nM] | pEC50 (Leishmania donovani [2]) | selectivity ratio [4] | selectivity ratio [6] | other results
17 | 5.17 | Insoluble | Nc1c(CS(=O)(=O)c2ccccc2)nc2c(C#CCCO)cc(Cl)cn12 | > 62500 | < 4.20 | > 9.2 |  | 
18 | 6.22 |  | CSc1ccc(OCc2ncc([N+](=O)[O-])n2C)cc1 [FEXINIDAZOLE] |  | 5.92 |  |  | CC50 (THP-1): > 200000 nM
19 |  | Insoluble | COc1ccc(C#Cc2cc(Cl)cn3c([N+](=O)[O-])c(CS(=O)(=O)c4ccccc4)nc23)cc1 | > 3900 |  |  |  | 
20 |  | Insoluble | COc1cccc(C#Cc2cc(Cl)cn3c([N+](=O)[O-])c(CS(=O)(=O)c4ccccc4)nc23)c1 | > 3900 |  |  |  | 
21 | 6.60 |  | O=[N+]([O-])c1c(CS(=O)(=O)c2ccccc2)nc2c(-c3ccncc3)cc(Cl)cn12 | > 50000 | 5.92 |  |  | 
22 |  | Insoluble | O=[N+]([O-])c1c(CS(=O)(=O)c2ccccc2)nc2c(C#Cc3cccnc3)cc(Cl)cn12 | > 3900 |  |  |  | 
23 | 6.80 | Insoluble | O=[N+]([O-])c1c(CS(=O)(=O)c2ccccc2)nc2c(C#Cc3ccc(CO)cc3)cc(Cl)cn12 | > 15600 | 5.80 | > 97.5 | > 9.8 | 
24 | 5.54 | Insoluble | O=[N+]([O-])c1c(CS(=O)(=O)c2ccccc2)nc2c(Br)cc(Br)cn12 | > 31000 | 5.74 |  |  | 
25 | 6.80 |  | O=[N+]([O-])c1c(CS(=O)(=O)c2ccccc2)nc2c(C#CCOc3ccccc3)cc(Cl)cn12 | 8400 | 5.89 | 52.5 | 6.5 | 
26 |  | Insoluble | O=[N+]([O-])c1c(CS(=O)(=O)c2ccccc2)nc2c(C#Cc3ccccc3)cc(Cl)cn12 | > 3900 |  |  |  | 
27 | 7.00 | Insoluble | O=[N+]([O-])c1c(CS(=O)(=O)c2ccccc2)nc2c(C#CC3(O)CCCCC3)cc(Cl)cn12 | > 25000 | 6.00 | > 250 | > 25 | 
28 | 6.92 |  | O=[N+]([O-])c1c(CS(=O)(=O)c2ccccc2)nc2c(C#CCO)cc(Cl)cn12 | 10100 | 5.41 | 84.2 | 2.6 | 
29 |  | Insoluble | O=[N+]([O-])c1c(CS(=O)(=O)c2ccccc2)nc2c(C#Cc3cccc(F)c3)cc(Cl)cn12 | > 3900 |  |  |  | 
30 |  | Insoluble | Nc1ccc(C#Cc2cc(Cl)cn3c([N+](=O)[O-])c(CS(=O)(=O)c4ccccc4)nc23)cc1 | > 3900 |  |  |  | 
